Most compounds without a hit are left out; they make up all but 2.6% or so of the library.
Rce1 inh: inhibitors of yeast Ras-converting enzyme. yeast membranes, quenched prenylated peptide cleavage fluorescence. AID 2563. calls only. actives 0.27% (n = 290,000). Q03530;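 active = fall in fluorescence gain of 50% or more versus controls, with final raw signal at or below 3038400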;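 also: plate controls were neutral control wells for no effect and wells lacking membranes for full effect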
TAAR1 antagonist: antagonists of human TAAR1 | CHO RD-HGA16 TAAR1, Fluo-8 calcium fluorescence, antagonist | actives 1.5% (n = 360,000) | AID 624466 | Q96RJ0 | inhibition, % at 3 µM;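 active = inhibition above a per-plate cutoff, the mean inhibition of test compounds on that plate plus 3 SD, cut at about 49% in these data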;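 also: 0% = DMSO plus EC80 beta-PEA response and 100% = DMSO alone without agonist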
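Test system – hTAAR1-expressing CHO RD-HGA16 cells, Gα16-coupled · Reagent – β-PEA at EC80 concentration, post-compound challenge · Compound dosing – 3 µM, single point · Timing – 140 s kinetic read after compound, 140 s after agonist · Detection – Fluo-8 intracellular calcium dye fluorescence, real-time kinetic reads · Control set – DMSO and EC80 PEA controls · Repeats – n of 1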
TAAR1 ag: agonists of human TAAR1. actives 0.99% (n = 360,000). CHO RD-HGA16 TAAR1, Fluo-8 calcium fluorescence; vehicle wells 0%, saturating PEA agonist 100%. activation, % at 3 µM. Q96RJ0;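 active = activation above the mean activation of all test compounds in the run plus 3 SD, cut at about 38% in these data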
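Assay system – CHO-derived RD-HGA16 cells with stable Gα16 and human TAAR1 · Compound dosing – one-point dosing at 3 µM (nominal) · Incubation – 17-24 h seeding, 75 min 37 °C dye, 30 min RT · Measured by – kinetic Fluo-8 calcium fluorescence · Control set – DMSO vehicle as 0%, PEA at EC100 as 100% · Repeats – single well for each compound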
VLA-4 inh: inhibition in a human VLA-4 binding assay; P13612; VLA-4 expressing cells, ligand binding flow cytometry; inhibition, % (about 7 µM as worked out from the volumes in the protocol); actives 0.2% (n = 330,000); in the data active = inhibition above about 50%
Target sequence (P13612 whole entry, looked up): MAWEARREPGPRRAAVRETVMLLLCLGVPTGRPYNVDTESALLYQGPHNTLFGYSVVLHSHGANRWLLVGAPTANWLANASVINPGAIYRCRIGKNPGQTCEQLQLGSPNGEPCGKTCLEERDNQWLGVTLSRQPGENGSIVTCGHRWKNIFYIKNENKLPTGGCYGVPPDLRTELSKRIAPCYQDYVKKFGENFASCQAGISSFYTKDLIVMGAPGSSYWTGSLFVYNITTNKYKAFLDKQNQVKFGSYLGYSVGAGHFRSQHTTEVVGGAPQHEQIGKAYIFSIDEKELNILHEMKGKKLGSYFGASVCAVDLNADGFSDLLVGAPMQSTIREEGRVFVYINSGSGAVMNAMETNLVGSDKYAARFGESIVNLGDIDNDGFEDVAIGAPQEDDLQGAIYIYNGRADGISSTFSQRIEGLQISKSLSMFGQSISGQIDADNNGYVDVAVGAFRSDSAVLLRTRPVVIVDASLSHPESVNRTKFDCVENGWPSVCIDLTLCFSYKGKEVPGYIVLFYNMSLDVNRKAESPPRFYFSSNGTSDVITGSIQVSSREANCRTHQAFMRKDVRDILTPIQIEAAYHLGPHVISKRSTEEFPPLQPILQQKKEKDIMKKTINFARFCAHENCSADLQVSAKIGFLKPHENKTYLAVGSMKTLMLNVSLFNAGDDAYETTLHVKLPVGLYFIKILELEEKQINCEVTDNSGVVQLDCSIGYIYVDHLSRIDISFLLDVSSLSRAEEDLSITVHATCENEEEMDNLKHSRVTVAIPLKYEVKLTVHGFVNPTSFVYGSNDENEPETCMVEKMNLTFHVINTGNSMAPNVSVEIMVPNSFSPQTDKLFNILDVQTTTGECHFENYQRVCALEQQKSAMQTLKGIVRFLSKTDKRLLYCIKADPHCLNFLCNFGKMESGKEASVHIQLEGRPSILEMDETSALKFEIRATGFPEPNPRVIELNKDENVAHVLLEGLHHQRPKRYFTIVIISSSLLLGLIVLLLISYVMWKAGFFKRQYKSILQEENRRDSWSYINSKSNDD
Platelet DG rel: modulates dense granule release in human platelets; human platelet-rich plasma, SFLLRN dense granule ATP release, luminescence; inhibition, %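 (compounds screened at 7.5 µM in platelet-rich plasma)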; actives 0.22% (n = 300,000);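 active = mean replicate score, as percent of positive control, at or above 50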
nonsel antag count: counter-screen for TAAR1 antagonists: nonselective antagonists. shares compounds with TAAR1 antagonist. actives 77% (n = 2,400). inhibition, % at 3 µM. AID 651780. counterscreen cell line, calcium fluorescence, antagonist mode; in the data active = inhibition above about 22%;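 also: CHO-Ga16 host cells stimulated with ATP at an EC80 level; 0% = agonist EC80 plus vehicle and 100% = vehicle without agonist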
TAAR1 antag conf: confirmation of human TAAR1 antagonists. TAAR1-expressing cells, fluorescence antagonist read-out. actives 40% (n = 2,400). inhibition, % at 3 µM. shares compounds with TAAR1 antagonist; in the data active = inhibition above about 49%;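 also: CHO-Ga16 host cells challenged with agonist PEA near its EC80; 0% = agonist at EC80 plus vehicle and 100% = vehicle with no agonist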
Ga16 nonsel ag: nonselective Ga16 agonist in TAAR1 antagonist counter-screen; actives 18% (n = 2,400); shares compounds with TAAR1 antagonist; activation, % at 3 µM; Ga16-expressing cells, calcium fluorescence, agonist counterscreen; AID 651953; in the data active = activation above about 12%;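 also: 0% = vehicle wells and 100% = saturating stimulus response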
TAAR1 ag count: TAAR1 agonism, antagonist counter-screen | shares compounds with TAAR1 antagonist | hTAAR1 cell line, fluorescence activation, agonist mode | activation, % at 3 µM | actives 2% (n = 2,400) | AID 651955; in the data active = activation above about 37%;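 also: CHO cells stably expressing TAAR1 with calcium dye readout; 0% = DMSO vehicle and 100% = full agonist response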
* = called active by the depositor; i = inactive; ? = inconclusive; · = no result shown; + = active, no number.

SMILES	Rce1 inh	TAAR1 antagonist	TAAR1 ag	VLA-4 inh	Platelet DG rel	nonsel antag count	TAAR1 antag conf	Ga16 nonsel ag	TAAR1 ag count
COc1ccc(-c2nnc3n(CCc4ccccc4)c(=O)c4ccccc4n23)c(OC)c1	i	-2.1	9.0	-44.4	?	·	·	·	·
Cc1ccc(S(=O)(=O)N(C)C[C@@H]2Oc3c(NC(=O)C4CC4)cccc3C(=O)N([C@@H](C)CO)C[C@@H]2C)cc1	·	4.5	0.7	-12.6	·	·	·	·	·
CCc1cccc(NC(=O)C2CCCN2S(=O)(=O)c2ccccc2C(F)(F)F)c1 (stereo not drawn)	·	-13.8	-1.1	·	·	·	·	·	·
CN(Cc1cccc2cnccc12)C(=O)c1cc(COc2ccc(F)cc2F)on1	i	-22.3	3.8	·	-3.6	·	·	·	·
CC(NC(=O)COC(=O)C1CC1C)c1cccc(Cl)c1 (stereo not drawn)	·	-7.1	-1.9	5.6	·	·	·	·	·
Cc1ccc(CSc2nnc(SCC(=O)N/N=C/c3c[nH]c4ccccc34)s2)cc1	i	78.9*	9.5	·	-0.9	28.1*	43.3	2.6	2.7
CCN(CC)c1ccc(NC(=O)/C=C/c2cc(Br)ccc2OC)cc1	i	74.2*	-0.9	-8.8	-4.9	10.3	34.7	6.0	6.1
O=C(COC(=O)c1ccccc1Nc1ccc(SC(F)F)cc1)NCc1ccco1	i	52.2*	6.6	15.5	-0.2	18.1	22.5	-0.4	-2.4
COC(=O)C1=C(C)N(Cc2ccc(C(F)(F)F)cc2)C(=NCc2ccccc2C(F)(F)F)NC1c1ccccc1 (stereo not drawn)	·	18.5	4.3	·	·	·	·	·	·
COc1ccc(C2/C=C\CN(C(=O)C3CC3)[C@H](Cc3ccccc3)C(=O)N2Cc2ccc(F)cc2)cc1 (stereo partly drawn)	i	·	·	-4.9	-2.1	·	·	·	·
C/C(=N/NC(=O)c1ccncc1)c1ccc(NC(=O)c2ccccc2)cc1	i	18.6	2.8	13.0	-5.3	·	·	·	·
CCN(CC)S(=O)(=O)c1ccc(C(O)=C(C#N)c2nc3ccccc3n2C)cc1	·	65.6*	16.1	·	·	30.5*	58.7*	13.1*	14.6
COCCCNC(=O)C[C@H]1C[C@@]2(C(=O)OC)C(=C[C@H](COCc3ccccc3)O[C@@H]2C)N(Cc2ccc3c(c2)OCO3)C1=O	·	-18.7	0.2	·	·	·	·	·	·
CCOc1ccc2[nH]c(=O)c(CN(Cc3cccs3)Cc3nnnn3C(C)(C)CC)cc2c1	i	54.6*	12.3	2.0	7.3	12.8	36.6	4.7	14.5
COc1cccc(-c2sc3ccc(OC)cc3c2-c2cnc(N3CCOCC3)nc2)c1	·	-4.1	1.4	·	·	·	·	·	·
O=C(OCC(=O)N(Cc1ccccc1)Cc1ccccc1)c1ccccc1NCCO	i	69.9*	8.4	-1.9	-0.9	34.5*	51.3*	6.7	3.8
Cc1ccc(S(=O)(=O)N2CCN(C(=O)COC(=O)CSc3ccc(C)c(C)c3)CC2)c(C)c1	·	-5.7	2.4	·	·	·	·	·	·
COC(=O)c1ccc(NC(=O)CSc2nnnn2C2CCCCC2)cc1	i	64.5*	18.6	1.3	-7.6	12.3	2.2	1.5	6.7
COc1ccc(C(=O)NC(=S)N2CCOCC2)cc1Br	i	-28.4	3.3	-3.1	-0.9	·	·	·	·
COc1ccccc1/C=C/C(=O)Nc1cccc(S(=O)(=O)N2CCOCC2)c1	·	58.7*	9.2	-2.3	·	23.9*	45.4	5.4	2.7
O=C(COc1cccc(NC(=O)c2cccc([N+](=O)[O-])c2)c1)c1ccc(F)cc1	i	77.5*	27.1	8.9	-2.5	38.5*	57.9*	12.2*	19.7
Cn1c(SCC(=O)N2CCCC2)nc2ccccc21	i	19.1	2.5	27.4	-5.7	·	·	·	·
COc1cc(OC)cc(C(=O)Nc2ccc(S(=O)(=O)N3CCOCC3)cc2)c1	i	-4.6	2.6	6.4	9.6	·	·	·	·
CCN1CCN(Cc2ccc(NC(=O)c3cccc(-c4ccc5nc(NC(=O)C6CC6)sc5n4)c3)cc2C(F)(F)F)CC1	·	65.7*	17.4	·	·	44.2*	59.7*	11.3	12.5
O=C(Cc1c[nH]c2ccccc12)Nc1ccc(Nc2cccnc2)c(-c2ccc(Cl)c(Cl)c2)c1	·	70.6*	10.8	·	·	38.4*	56.4*	8.7	10.3
SMILES	Rce1 inh	TAAR1 antagonist	TAAR1 ag	VLA-4 inh	Platelet DG rel	nonsel antag count	TAAR1 antag conf	Ga16 nonsel ag	TAAR1 ag count
O=C(c1ccc(F)cc1)c1ccc(N2CCCCC2)cc1	i	-2.7	-2.5	-12.8	1.3	·	·	·	·
CCC(=O)N1CCN(c2ccc(-n3c(=O)ccc4cnc5ccc(-c6cnc7ccccc7c6)cc5c43)cc2C(F)(F)F)CC1	·	50.3*	7.4	·	·	21.4	33.5	6.6	7.4
Cc1cccc(NC(=O)c2cccc(N3C(=O)C4C5C=CC(C6CC56)C4C3=O)c2)c1 (stereo not drawn)	·	58.4*	7.5	6.4	-7.2	34.8*	37.6	9.8	6.8
O=C(/C=C/c1cn(-c2ccccc2)nc1-c1cccs1)NCCN1CCOCC1	+	52.6*	20.6	19.5	6.6	27.9*	37.4	9.3	8.9
O=C(O)c1ccc(-c2nc3ccccc3s2)o1	i	-25.5	1.3	7.8	9.0	·	·	·	·
CCO[C@@H]1OC(C(=O)NCc2nc3ccccc3[nH]2)=C[C@H](c2csc3ccccc23)[C@H]1CCCO	i	53.4*	19.3	14.4	-0.7	30.4*	35.0	5.0	4.6
COc1cc(OC)c(-c2nnc3n(CCc4ccccc4)c(=O)c4ccccc4n23)cc1OC	i	68.3*	18.3	8.1	?	26.1*	34.9	7.4	9.5
CCOC(=O)c1c(C)[nH]c(C(=O)COC(=O)CNS(=O)(=O)c2ccc(C)cc2)c1C	·	75.5*	12.0	-1.1	·	39.0*	52.2*	10.4	10.6
COC(=O)c1ccc(OCCOc2ccccc2)cc1	i	-1.6	-0.7	-1.8	-3.2	·	·	·	·
CCc1ccccc1S(=O)(=O)Cc1ccc(C(=O)N2CCN(c3ccccc3OC)CC2)o1	i	72.5*	16.6	5.1	3.9	28.6*	49.9*	18.4*	38.3*
COc1ccc(NC(=O)COC(=O)CCOc2ccccc2C)cc1Cl	i	-1.9	1.2	-1.9	-2.1	·	·	·	·
CCCCCCCCC(c1nc2ccccc2[nH]1)N1CCN=C1c1cc2ccccc2[nH]1 (stereo not drawn)	·	13.9	28.2	·	·	·	·	·	·

Assay outcomes deposited in PubChem BioAssay by several laboratories.
